T cruzi repl: blocks replication of Trypanosoma cruzi | hit rate 1.4% among 300,000 | AID 1885 | inhibition, % (test concentration not listed) | T. cruzi beta-gal in NIH3T3, luminescence, 90 h;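 active = mean inhibition across valid replicates above about 55%, limit read from the data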;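 also: signal also drops with host cell toxicity which is not excluded here; 0% = plate median of DMSO wells and 100% = zero luminescence signal; higher percent means less beta-gal luminescence so fewer parasites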
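Test system: β-gal T. cruzi (Tulahuen C4) inside NIH/3T3 cells / Quantity: 5,000 cells/well / Measured by: luminescence from GalScreen with 0.05% NP40, read after 60 min / Medium: DMEM plus 2% FBS / Measure: parasite load inhibition, % / Reagent: Tulahuen C4 trypomastigotes, 5000/well / Schedule: co-culture of at least 90 h after 3 h attachment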
Beta apoptosis: blocks beta cell apoptosis; protection from apoptosis, % (no concentration beside the values); hit rate 0.8% among 300,000; INS-1E cytokine-induced death, ATP luminescence, 48 h; percent of positive-control rescue, neutral wells zero;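 active = Every replicate reaches about 75%, or at least half do and their mean reaches it too, limit read from the data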;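 also: 0% = cytokine-treated negative control wells and 100% = positive control rescue; higher means more ATP so stronger rescue from cytokine killing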
CSC inhib: blocks cancer stem cells; cancer stem cell-like cells viability, luminescence; inhibition, % at 7.5 µM; hit rate 1.1% among 300,000; AID 2717; in the data active = inhibition above about 75%; tested in HMLE shEcad cells
Efflux pump mplx: inhibitors of Candida antifungal efflux pumps expressed in yeast | hit rate 0.44% among 330,000 | S. cerevisiae Candida pump triplex, Nile Red efflux | inhibition, % at 10 µM | AID 485275;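 active = plate passing quality check with inhibition over a set limit, or well fluorescence over plate mean plus 4 SD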;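 also: Nile Red retained in pooled yeast measured as flow cytometry median fluorescence; 0% = buffer negative control and 100% = Enniatin B positive control; higher means more Nile Red kept so more efflux inhibition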
WT yeast gro inh: growth inhibition of WT yeast, mitochondrial fusion screen; mitochondrial fusion phenotypic screen, WT strain; hit rate 2.1% among 190,000; inhibition, % at 10 µM; AID 1362; in the data active = inhibition above about 58%; tested in S. cerevisiae
SUMO Mot1 rescue: inhibitors of SUMOylation pathway: yeast Mot1-301 growth rescue | hit rate 1% among 320,000 | growth rescue, % at 18.8 µM | S. cerevisiae Mot1-301 growth rescue, ATP luminescence, 38.5C; percent above DMSO median, 100 means doubled | AID 2716;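 active = every valid replicate shows activation above 250% relative to neutral control wells; inactive = the rest, any valid replicate at or below 250%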;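 also: OY570 slx delta 5 strain wells were the positive control but not used for scaling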
Mot1 SUMO dose: SUMO pathway inhibitors in yeast Mot1-301 growth. shares compounds with SUMO Mot1 rescue. S. cerevisiae Mot1-301 galactose growth, ATP luminescence, 24 h; -100 = growth of slx-deleted rescue strain. growth activity, percent, % at 42 µM. 2,300 tested, under 10 active;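 active = Signal drops as the depositor expects, and the fitted half-maximal dose is no more than ten times the top valid tested dose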;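 also: more negative values mean stronger growth rescue toward the control strain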
Active calls of the source: *; x = no result shown; + = active, no number; ! = a repeat was not active; [ ] = another dose, or the depositor's remark. Only some compounds are listed: those with a hit (about 4.8% of all), similar ones and a draw of the others.

SMILES | T cruzi repl | Beta apoptosis | CSC inhib | Efflux pump mplx | WT yeast gro inh | SUMO Mot1 rescue | Mot1 SUMO dose
Cc1ccc(S(=O)(=O)/N=C(/Nc2ccc([N+](=O)[O-])cc2[N+](=O)[O-])c2ccccc2)cc1 | x | 9 | 40 | 0 | x | 415* | -1
CC(C(=O)NCCN1CCOCC1)(c1ccccc1)c1ccccc1 | -12 | -4 | -11 | 0 | -13 | 667* | 0
COc1ccc([C@H]2CC(=O)C=C(c3cccc(CO)c3)C2)cc1 | x | -2 | 8 | 0 | x | -13 | x
O=C(O)c1ccccc1C(=O)NNc1cccc(Cl)n1 | 4 | -2 | -3 | 0 | 9 | 127 | x
COc1ccc2[nH]cc(C(=O)C(=O)N3CCCCC3)c2c1 | -9 | -8 | -2 | 0 | x | 695* | 0
Cc1ccccc1NC(=O)c1ccccc1NC(=O)CCC(=O)O | -6 | 0 | -10 | 0 | 2 | 2 | x
O=C(CC1NCCNC1=O)Nc1cccc([N+](=O)[O-])c1 (stereo not given) | -1 | 0 | -6 | 0 | -4 | 11 | x
Cc1nc2c(-c3ccc(F)cc3)cnn2c2c1CCC2 | -25 | 7 | -9 | 0 | 11 | 583* | 0
C/C(=N\NC(=S)Nc1ccccc1C)C1Cc2ccccc2C(=O)O1 (stereo not given) | x | 0 | -14 | 0 | x | -16 | x
COc1ccc(/C=C(\C#N)C(=O)OCC(=O)Nc2ccc(-c3nc4ccc(C)cc4s3)cc2)cc1 | 10 | 1 | 5 | 0 | -10 | 83 | x
CC(C)CCN1CCN(Cc2cccc3cccnc23)CC1CCO (stereo not given) | 16 | -13 | 25 | 0 | 14 | 6 | x
CCC(=O)NC(c1ccco1)c1cc(Cl)c2cccnc2c1OC (stereo not given) | x | -2 | -14 | 0 | x | -1 | x
Cc1ccc(-c2cc(C(F)F)n3ncc(C(=O)NN4CCCCC4)c3n2)cc1 | 23 | -1 | -32 | 0 | -14 | 9 | x
CN(CCOc1ccccc1)C(=O)C1CCC(=O)N(CCCN2CCCC2=O)C1 (stereo not given) | 9 | -8 | -9 | 0 | x | -11 | x
Cc1cc(C)cc(NC(=O)CS(=O)(=O)c2ccccc2)c1 | 8 | x | -6 | 0 | x | 368* | 0
COC(=O)C1=C(CSCc2ccccc2)NC(=O)NC1c1cc(C)ccc1C (stereo not given) | -28 | 3 | 3 | 0 | -4 | 2 | x
CC(CN1CCCCC1)C(=O)NNC(=O)C12CC3CC(CC(C3)C1)C2 (stereo not given) | 2 | -3 | 4 | 0 | -2 | 0 | x
COC(=O)c1c(C)[nH]c(O)c1C=Nc1ccc(Oc2ccccc2)cc1 | -28 | 14 | 12 | 0 | 6 | 2 | x
COCCNC(=O)c1cc2c(-c3ccccc3F)nn(C)c2s1 | 21 | 3 | -2 | 0 | 9 | 16 | x
O=C(CCC(=O)Nc1ccc(F)cc1)N/N=C/c1cccs1 | -17 | -5 | -8 | 0 | x | 545* | 1
CC(N=C(NC#N)Nc1ccncc1)C(C)(C)C (stereo not given) | 7 | 5 | -2 | 0 | -7 | 798*! | 0
Cc1ccc(/C=C2\S/C(=N/S(=O)(=O)c3cccs3)NC2=O)cc1 | -1 | 0 | 35 | 0 | x | 108 | x
CN1CC2(C)OC(=O)C(Cl)=C2CC1c1ccccc1 (stereo not given) | 1 | 1 | -13 | 0 | -9 | 431* | -1
CS(=O)(=O)N(CC(=O)Nc1ccccc1C(=O)N1CCCC1)c1ccc2c(c1)OCO2 | -8 | -10 | x | 0 | 5 | 822* | 0
COC(=O)c1c(C)cc(O)c(C=O)c1O | -19 | -13 | -12 | 0 | x | 567* | 0
SMILES | T cruzi repl | Beta apoptosis | CSC inhib | Efflux pump mplx | WT yeast gro inh | SUMO Mot1 rescue | Mot1 SUMO dose
COc1ccc(NC2CCCN(C(=O)c3csc(C)n3)C2)cc1 (stereo not given) | 1 | -7 | 4 | 0 | x | 774* | 2
COc1ccccc1CN(C)C(=O)c1ccc2c(c1)NC(=O)CS2 | 5 | -5 | -4 | 0 | 14 | -7 | x
Clc1ccc(-c2noc(CCCc3ccccc3)n2)cc1 | -1 | x | -11 | 0 | 23 | -8 | x
CCOC(=O)c1ccc(NC(=O)CNNC(=O)COc2ccccc2C)cc1 | x | 5 | -7 | 0 | x | -9 | x
CCCOC(=O)c1c(NC(=O)/C=C/c2cnn(C)c2C)sc(C(=O)OC)c1C | -17 | -3 | -3 | 0 | 33 | + | 0
COCCCNc1nc(SCc2ccccc2)nc2sc3c(c12)CCC3 | 25 | 9 | 10 | 0 | 42 | -2 | x
Cc1cccc(N2CCN(CCCNC(=O)c3ccc(NC(=O)C4=CSCCO4)cc3)CC2C)c1 (stereo not given) | 19 | 1 | -4 | 0 | x | 445* | 0
Cc1ccc(S(=O)(=O)Oc2ccc(/C=C3\N=C(c4cccc(C)c4)OC3=O)cc2)cc1 | 10 | -2 | -5 | 0 | 5 | + | 0
Cc1ccc(Sc2ncnc3onc(C)c23)cc1 | x | -28 | 4 | 0 | 49 | -20 | x
COc1ccc(-c2c(C)nn3c(C)cc(C)nc23)cc1 | -7 | -4 | -10 | 0 | x | 519* | 0
COCC(=O)n1nc(-c2ccc(Cl)cc2)nc1NCc1ccc(F)cc1 | -14 | -11 | 40 | 0 | 3 | 539* | -1
CSc1ccc(Cl)c(C(=O)Nc2ccc(N3CCOCC3)cc2)c1 | -1 | 0 | -4 | 0 | 31 | + | 0
CN(C(=O)CSc1nnc(-c2ccc(Cl)cc2)n1CC1CCCO1)C1CCS(=O)(=O)C1 (stereo not given) | -2 | -5 | -2 | 0 | -18 | -6 | x
NC(=O)NC(=O)CSc1nc(C2CCCCC2)n(-c2ccccc2)n1 | 5 | -2 | -11 | 2 | 6 | 685* | 0
CCOC(=O)Nc1sc(=S)n(C)c1C | -9 | -7 | 4 | 0 | -9 | 509* | 0
CCCc1nc2c(s1)CCc1onc(-c3ccc(Cl)cc3)c1-2 | -10 | -12 | 8 | x | x | -22 | x
Cc1cc(-c2cc(C(=O)NCc3ccccc3)on2)nc(S(C)(=O)=O)n1 | -21 | -9 | 14 | 0 | x | 9 | x
COc1ccc(S(=O)(=O)Nc2ccc(NC(C)=O)cc2)cc1OC | -3 | -8 | 4 | 0 | -17 | + | 0
Cc1ccc(-c2nn(-c3ccccc3)cc2C(=O)N2CCN(c3ccccn3)CC2)cc1 | 17 | 4 | -3 | 0 | 50 | 596* | 1
COc1ccc(S(=O)(=O)NC(C)C(=O)NCc2ccccn2)cc1Cl (stereo not given) | 7 | -2 | 4 | 0 | x | 386* | 0
Cc1ccc(Cl)cc1N1CCN(CC(O)COC(C)C)CC1 (stereo not given) | 6 | -4 | 8 | 0 | x | 67 | x
O=C1CC(c2ccccc2)CC(O)=C1C=Nc1ccccc1 (stereo not given) | -28 | x | -14 | 0 | -3 | 8 | x
